Experiment [1] concerns the target T1, Glucocorticoid receptor (Homo sapiens, UniProt P04150).
T1 sequence (P04150 whole entry): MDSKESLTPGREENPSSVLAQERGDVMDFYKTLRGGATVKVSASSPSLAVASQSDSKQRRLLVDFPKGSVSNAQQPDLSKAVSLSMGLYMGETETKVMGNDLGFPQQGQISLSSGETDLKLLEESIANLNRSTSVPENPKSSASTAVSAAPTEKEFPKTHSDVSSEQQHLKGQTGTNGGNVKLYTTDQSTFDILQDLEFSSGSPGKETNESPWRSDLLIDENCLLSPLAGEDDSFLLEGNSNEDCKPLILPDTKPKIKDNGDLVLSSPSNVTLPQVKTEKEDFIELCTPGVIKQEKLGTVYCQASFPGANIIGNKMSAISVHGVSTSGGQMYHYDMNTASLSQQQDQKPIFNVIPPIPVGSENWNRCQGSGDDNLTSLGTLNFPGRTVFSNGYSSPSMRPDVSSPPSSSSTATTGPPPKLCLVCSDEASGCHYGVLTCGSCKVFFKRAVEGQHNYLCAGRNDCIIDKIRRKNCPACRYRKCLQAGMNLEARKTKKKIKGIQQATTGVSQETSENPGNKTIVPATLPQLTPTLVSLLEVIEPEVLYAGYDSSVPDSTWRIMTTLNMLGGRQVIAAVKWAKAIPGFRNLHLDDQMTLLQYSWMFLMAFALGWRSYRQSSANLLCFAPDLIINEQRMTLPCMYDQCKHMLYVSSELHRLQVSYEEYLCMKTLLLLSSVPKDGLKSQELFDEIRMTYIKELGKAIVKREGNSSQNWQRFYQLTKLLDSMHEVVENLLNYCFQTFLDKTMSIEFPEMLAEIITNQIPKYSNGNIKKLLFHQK
In words: Transactivation activity of glucocorticoid receptor ligand binding domain expressed in human NP-1 Hela cells co-expressing GAL4 DNA binding domain by luciferase reporter gene assay. The experiment is classed as cell-based. (In a reporter assay the amount or activity of a reporter protein is the signal.)

The target of experiment [2] is T1, Glucocorticoid receptor. Kind of experiment: Transrepression activity of glucocorticoid receptor in human A549 cells expressing AP-1 assessed as inhibition of PMA-induced AP-1 activity by luciferase reporter gene assay. It counts as cell-based.
In experiment [3] the target is T1, Glucocorticoid receptor. Kind of experiment: Transrepression activity of glucocorticoid receptor in human A549 cells assessed as inhibition of IL1beta-stimulated NFkappaB-dependent E-selectin transcription by luciferase reporter gene assay. The experiment is classed as cell-based.
In experiment [4] the target is T1, Glucocorticoid receptor. Kind of experiment: Displacement of GS-red from GRapha by fluorescence polarization assay. Background: In fluorescence polarisation assays a small probe gives low polarisation when free and higher when bound to something large.
Experiment [5] addresses T2, Glucocorticoid receptor (Homo sapiens) (UniProt P04150).
T2 sequence (whole entry): T1 sequence (P04150 whole entry)
In words: Transrepression activity of glucocorticoid receptor in human A549 cells expressing AP-1 assessed as inhibition of PMA-induced AP-1 activity by luciferase reporter gene assay relative to Dexamethasone. The experiment is classed as cell-based. An outline of the steps:
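Human A549 lung epithelial cells stably transfected with a 5×AP-1 response element luciferase reporter. AP-1 was induced with PMA (15 ng/mL), and inhibition was read as decreased luciferase.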

The target in experiment [6] is T2, Glucocorticoid receptor (Homo sapiens). Kind of experiment: Transrepression activity of glucocorticoid receptor in human A549 cells assessed as inhibition of IL1beta-stimulated NFkappaB-dependent E-selectin transcription by luciferase reporter gene assay relative to Dexamethasone. It counts as cell-based.
Experiment [7] shares this target. Kind of experiment: Transactivation activity of glucocorticoid receptor ligand binding domain expressed in human NP-1 Hela cells co-expressing GAL4 DNA binding domain by luciferase reporter gene assay relative to Dexamethasone. The experiment is classed as cell-based. A digest of the protocol: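 HeLa NP-1 cells stably carrying a GAL4 DBD–human GR LBD chimera with a GAL4 luciferase reporter. Agonist activity was read as increased luciferase activity.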

Experiment [8] deals with T1, Glucocorticoid receptor. Kind of experiment: Transactivation activity at glucocorticoid receptor in human 13D3/Huh7 cells assessed as induction of tyrosine aminotransferase activity after 24 hrs. The experiment is classed as cell-based, Huh-7.
In experiment [9] the target is T2, Glucocorticoid receptor (Homo sapiens). In words: Transactivation activity at glucocorticoid receptor in human 13D3/Huh7 cells assessed as induction of tyrosine aminotransferase activity after 24 hrs relative to Dexamethasone. It counts as cell-based. As to conditions: Huh-7. A digest of the protocol: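 Human 13D3/Huh7 hepatoma cells, 20 K/well, were incubated overnight at 37 °C/5% CO2. They were then treated overnight with compounds in assay medium containing 20 μM forskolin. The reaction was stopped with KOH and A340 read. Results are % activation, with EC50 derived.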

The target of another experiment is T3, Progesterone receptor (Homo sapiens, UniProt P06401).
T3 sequence (P06401 whole entry): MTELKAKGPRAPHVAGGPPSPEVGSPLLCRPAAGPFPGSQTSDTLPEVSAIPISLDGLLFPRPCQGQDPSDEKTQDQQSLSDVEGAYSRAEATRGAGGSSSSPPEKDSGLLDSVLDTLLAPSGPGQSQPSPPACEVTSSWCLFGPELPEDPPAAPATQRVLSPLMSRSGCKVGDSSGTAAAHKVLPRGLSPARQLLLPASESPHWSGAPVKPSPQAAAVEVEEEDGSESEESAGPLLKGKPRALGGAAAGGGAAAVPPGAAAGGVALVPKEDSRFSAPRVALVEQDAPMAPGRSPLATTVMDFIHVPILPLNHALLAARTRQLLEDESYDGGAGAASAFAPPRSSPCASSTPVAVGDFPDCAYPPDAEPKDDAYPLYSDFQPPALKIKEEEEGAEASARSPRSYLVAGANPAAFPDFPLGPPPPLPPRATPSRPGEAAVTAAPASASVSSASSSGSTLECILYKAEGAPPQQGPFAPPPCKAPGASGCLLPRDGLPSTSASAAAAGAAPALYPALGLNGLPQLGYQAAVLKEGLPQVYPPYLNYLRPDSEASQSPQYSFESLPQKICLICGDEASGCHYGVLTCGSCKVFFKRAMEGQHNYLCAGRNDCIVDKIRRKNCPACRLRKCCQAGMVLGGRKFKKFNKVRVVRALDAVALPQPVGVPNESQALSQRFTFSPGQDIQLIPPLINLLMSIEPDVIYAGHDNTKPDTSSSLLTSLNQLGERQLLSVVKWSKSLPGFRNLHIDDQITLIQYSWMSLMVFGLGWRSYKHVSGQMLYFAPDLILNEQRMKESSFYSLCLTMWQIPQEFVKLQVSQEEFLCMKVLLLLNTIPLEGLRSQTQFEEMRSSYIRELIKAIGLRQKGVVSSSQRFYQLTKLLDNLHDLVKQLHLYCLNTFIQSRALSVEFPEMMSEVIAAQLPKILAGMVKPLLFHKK
In words: Binding affinity to progesterone receptor by fluorescence polarization assay. A digest of the protocol:
(§1)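 Fluorescence polarization competition of test compound against a fluorescently labelled ligand for binding to full-length receptor or its ligand-binding domain.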

For the next experiment, the target named is T4, Androgen receptor (Homo sapiens, UniProt P10275).
T4 sequence (P10275 whole entry): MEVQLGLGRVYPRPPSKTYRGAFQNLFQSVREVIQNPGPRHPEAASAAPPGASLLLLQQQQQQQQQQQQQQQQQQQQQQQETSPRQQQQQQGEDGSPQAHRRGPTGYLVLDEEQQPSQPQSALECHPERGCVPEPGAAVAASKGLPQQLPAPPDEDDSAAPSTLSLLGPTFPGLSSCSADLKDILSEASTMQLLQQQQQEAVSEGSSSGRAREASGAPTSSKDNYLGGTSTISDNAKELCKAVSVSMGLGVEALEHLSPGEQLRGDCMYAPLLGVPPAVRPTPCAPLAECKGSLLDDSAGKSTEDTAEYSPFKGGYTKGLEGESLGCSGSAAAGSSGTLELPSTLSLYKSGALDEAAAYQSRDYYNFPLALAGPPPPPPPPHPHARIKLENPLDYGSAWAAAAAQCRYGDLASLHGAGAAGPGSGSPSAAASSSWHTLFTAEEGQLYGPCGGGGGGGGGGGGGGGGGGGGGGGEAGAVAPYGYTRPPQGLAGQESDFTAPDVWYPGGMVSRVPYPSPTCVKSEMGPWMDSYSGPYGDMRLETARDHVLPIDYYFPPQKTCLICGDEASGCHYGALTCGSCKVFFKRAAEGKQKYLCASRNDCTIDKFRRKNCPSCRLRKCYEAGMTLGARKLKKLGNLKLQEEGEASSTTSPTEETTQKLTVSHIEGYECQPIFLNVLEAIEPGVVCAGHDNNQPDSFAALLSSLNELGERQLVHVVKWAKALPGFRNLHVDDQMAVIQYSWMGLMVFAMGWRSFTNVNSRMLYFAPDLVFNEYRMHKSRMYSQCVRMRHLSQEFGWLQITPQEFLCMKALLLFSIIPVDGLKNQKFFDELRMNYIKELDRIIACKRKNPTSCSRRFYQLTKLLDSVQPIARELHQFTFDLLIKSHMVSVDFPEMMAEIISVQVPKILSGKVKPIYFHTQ
In words: Binding affinity to androgen receptor by fluorescence polarization assay. A digest of the protocol:
as §1

Some results are limits rather than exact numbers.

Usually EC50 stands for the concentration giving half of the maximal effect. What is called Ki is a measure of affinity in units of concentration, obtained from inhibition or displacement. Lower therefore signals tighter binding. Turning to `CC(C)(C(=O)Nc1nncs1)C1c2ccccc2Oc2ccccc21`, the EC50 at Glucocorticoid receptor [1] is greater than 10000 nM; at Glucocorticoid receptor [2], greater than 5000 nM; at Glucocorticoid receptor [3], greater than 5000 nM. This molecule came in with a Ki on Glucocorticoid receptor [4] of 6 nM.

With `CC(C)(C(=O)Nc1nccs1)C(c1ccccc1)c1ccc(O)c(F)c1` (racemic), the EC50 amounted to 216 nM on Glucocorticoid receptor [1], 51.1 nM on Glucocorticoid receptor [2], 197 nM at Glucocorticoid receptor [8] and 37.7 nM on Glucocorticoid receptor [3]. Moreover, the Efficacy was 77% in experiment [5], 63% in [6], 39% in experiment [7] and 41% in experiment [9]. The Ki at Glucocorticoid receptor [4] came out at 0.6 nM.

`CC(C)(C(=O)Nc1nccs1)[C@H](c1ccccc1)c1ccc(O)cc1`: the 50% effective concentration (EC50) on Glucocorticoid receptor [1], on Glucocorticoid receptor [2] and on Glucocorticoid receptor [8] was greater than 10000 nM in each case.

With `CC(C)(C(=O)Nc1nncs1)[C@@H]1c2ccccc2Oc2cc(O)ccc21`, the figures for the EC50 at Glucocorticoid receptor [1], at Glucocorticoid receptor [2] and at Glucocorticoid receptor [3] were greater than 10000 nM, greater than 5000 nM and greater than 5000 nM, respectively. Besides, the Ki at Glucocorticoid receptor [4] is 58.7 nM.

Regarding `Cc1cc([C@H](c2ccccc2)C(C)(C)C(=O)Nc2nncs2)ccc1O`, the Ki on Progesterone receptor is 140 nM; on Androgen receptor it was greater than 4000 nM.

`CC(C)(C(=O)Nc1nccs1)[C@@H](c1ccccc1)c1ccc(O)c(C#N)c1`: the EC50 on Glucocorticoid receptor [1] was greater than 10000 nM; at Glucocorticoid receptor [2], 506 nM; on Glucocorticoid receptor [8], greater than 5000 nM; on Glucocorticoid receptor [3], 206 nM. Further, the Efficacy in experiment [5] amounted to 74%; in experiment [6] it was 48%; in [9] it was 16%. In addition, the Ki is 144 nM at Progesterone receptor, greater than 3000 nM on Androgen receptor and 0.9 nM at Glucocorticoid receptor [4].

Take `CC(C)(C(=O)Nc1nccs1)[C@H](c1ccccc1)c1ccc(O)c(F)c1`: the EC50 at Glucocorticoid receptor [1] was greater than 10000 nM; at Glucocorticoid receptor [2] it was greater than 10000 nM; at Glucocorticoid receptor [8], greater than 5000 nM; on Glucocorticoid receptor [3], greater than 5000 nM. The values for the Efficacy in [5] and in experiment [6] were 16% and 12%, respectively. The same molecule had a Ki at Glucocorticoid receptor [4] of 4.6 nM.

As to `CC(=O)c1cc([C@H](c2ccccc2)C(C)(C)C(=O)Nc2nccs2)ccc1O`, the EC50 was greater than 10000 nM on Glucocorticoid receptor [1], greater than 10000 nM on Glucocorticoid receptor [2], 2320 nM at Glucocorticoid receptor [8] and greater than 5000 nM at Glucocorticoid receptor [3]. Besides, the Efficacy in experiment [6] turned out to be 16%. Moreover, the Ki on Glucocorticoid receptor [4] came out at 7.3 nM.

With `CC(C)(C(=O)Nc1nccs1)C(c1ccccc1)c1ccc(O)cc1` (racemic), the EC50 on Glucocorticoid receptor [1] worked out at 863 nM; on Glucocorticoid receptor [2], 61.4 nM; on Glucocorticoid receptor [8] it was 2580 nM; on Glucocorticoid receptor [3], 125 nM. For the same molecule, the Efficacy came out at 63% in experiment [5], 50% in experiment [6], 14% in [7] and 20% in experiment [9]. For the same molecule, the Ki on Glucocorticoid receptor [4] amounted to 2.5 nM.

Turning to `CC(C)(C(=O)Nc1nncs1)[C@@H](c1ccccc1)c1ccc(O)c(Br)c1`, the EC50 at Glucocorticoid receptor [1] came to 67.2 nM; on Glucocorticoid receptor [2], 12.7 nM; on Glucocorticoid receptor [8], 46.5 nM; on Glucocorticoid receptor [3], 6.2 nM. In addition, the Efficacy was determined as 87% in experiment [5], 75% in [6], 54% in experiment [7] and 57% in experiment [9]. The molecule further yielded an inhibitory constant (Ki) at Glucocorticoid receptor [4] of 0.4 nM.

Values taken from ChEMBL document CHEMBL1799968, “Dimethyl-diphenyl-propanamide derivatives as nonsteroidal dissociated glucocorticoid receptor agonists” (J Med Chem, 2010).
